Active and inactive are the calls of the source. The calls are words filed in the database; no cut-off is given here.
Assays:
HT-29 [1] = test: Inhibition of AKT protein expression in human HT-29 cells at 4 uM incubated for 72 hrs by Western blot analysis; assay type: functional, cell-based
A 172 = test: Antiproliferative activity against human A-172 cells assessed as inhibition of cell growth incubated for 24 hrs by MTT assay; assay type: functional, cell-based; conditions: A 172, 24 h
HT-29 [2] = test: Induction of apoptosis in human HT29 cells assessed as increase in late apoptotic cells at 4 uM incubated for 24 hrs by annexin V/PI staining based flow cytometry analysis; assay type: functional, cell-based
How it was run: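 Annexin/PI double staining of HT-29 cells after 24 h exposure at 1, 2 or 4 μM. Flow cytometry gated early apoptotic, late apoptotic and necrotic populations, reported as % of cells. Comparison to untreated control used two-way ANOVA followed by Tukey's post hoc analysis.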

[3] = biological target: Phosphatidylinositol 3-kinase regulatory subunit alpha (Homo sapiens) (UniProt P27986); test: Inhibition of PI3K-P85 phosphorylation in human HT-29 cells at 4 uM incubated for 72 hrs by Western blot analysis; assay type: cell-based
Phosphatidylinositol 3-kinase regulatory subunit alpha (Homo sapiens), sequence (P27986 whole entry): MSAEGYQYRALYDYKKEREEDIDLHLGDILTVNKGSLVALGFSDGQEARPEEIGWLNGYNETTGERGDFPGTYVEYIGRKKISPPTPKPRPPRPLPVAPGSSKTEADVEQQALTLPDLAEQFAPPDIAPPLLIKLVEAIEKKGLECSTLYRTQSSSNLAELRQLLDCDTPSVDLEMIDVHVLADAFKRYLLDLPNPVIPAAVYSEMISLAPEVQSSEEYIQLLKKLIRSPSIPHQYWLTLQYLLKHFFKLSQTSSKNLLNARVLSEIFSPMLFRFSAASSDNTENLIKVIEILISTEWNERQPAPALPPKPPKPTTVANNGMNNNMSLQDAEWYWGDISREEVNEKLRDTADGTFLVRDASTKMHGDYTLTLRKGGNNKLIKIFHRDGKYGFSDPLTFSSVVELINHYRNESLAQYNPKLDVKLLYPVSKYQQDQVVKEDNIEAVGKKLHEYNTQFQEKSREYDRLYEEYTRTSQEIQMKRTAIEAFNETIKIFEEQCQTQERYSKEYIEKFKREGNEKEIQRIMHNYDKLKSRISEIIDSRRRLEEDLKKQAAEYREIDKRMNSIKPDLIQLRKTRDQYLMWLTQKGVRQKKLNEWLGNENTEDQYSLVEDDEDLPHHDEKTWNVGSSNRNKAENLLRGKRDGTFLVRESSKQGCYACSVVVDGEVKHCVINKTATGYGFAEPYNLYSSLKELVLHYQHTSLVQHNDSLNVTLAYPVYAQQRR

[4] = biological target: 182 kDa tankyrase-1-binding protein (Homo sapiens) (UniProt Q9C0C2); test: Inhibition of TAB-182 phosphorylation in human HT-29 cells at 4 uM incubated for 72 hrs by Western blot analysis; assay type: cell-based
182 kDa tankyrase-1-binding protein (Homo sapiens), sequence (Q9C0C2 whole entry): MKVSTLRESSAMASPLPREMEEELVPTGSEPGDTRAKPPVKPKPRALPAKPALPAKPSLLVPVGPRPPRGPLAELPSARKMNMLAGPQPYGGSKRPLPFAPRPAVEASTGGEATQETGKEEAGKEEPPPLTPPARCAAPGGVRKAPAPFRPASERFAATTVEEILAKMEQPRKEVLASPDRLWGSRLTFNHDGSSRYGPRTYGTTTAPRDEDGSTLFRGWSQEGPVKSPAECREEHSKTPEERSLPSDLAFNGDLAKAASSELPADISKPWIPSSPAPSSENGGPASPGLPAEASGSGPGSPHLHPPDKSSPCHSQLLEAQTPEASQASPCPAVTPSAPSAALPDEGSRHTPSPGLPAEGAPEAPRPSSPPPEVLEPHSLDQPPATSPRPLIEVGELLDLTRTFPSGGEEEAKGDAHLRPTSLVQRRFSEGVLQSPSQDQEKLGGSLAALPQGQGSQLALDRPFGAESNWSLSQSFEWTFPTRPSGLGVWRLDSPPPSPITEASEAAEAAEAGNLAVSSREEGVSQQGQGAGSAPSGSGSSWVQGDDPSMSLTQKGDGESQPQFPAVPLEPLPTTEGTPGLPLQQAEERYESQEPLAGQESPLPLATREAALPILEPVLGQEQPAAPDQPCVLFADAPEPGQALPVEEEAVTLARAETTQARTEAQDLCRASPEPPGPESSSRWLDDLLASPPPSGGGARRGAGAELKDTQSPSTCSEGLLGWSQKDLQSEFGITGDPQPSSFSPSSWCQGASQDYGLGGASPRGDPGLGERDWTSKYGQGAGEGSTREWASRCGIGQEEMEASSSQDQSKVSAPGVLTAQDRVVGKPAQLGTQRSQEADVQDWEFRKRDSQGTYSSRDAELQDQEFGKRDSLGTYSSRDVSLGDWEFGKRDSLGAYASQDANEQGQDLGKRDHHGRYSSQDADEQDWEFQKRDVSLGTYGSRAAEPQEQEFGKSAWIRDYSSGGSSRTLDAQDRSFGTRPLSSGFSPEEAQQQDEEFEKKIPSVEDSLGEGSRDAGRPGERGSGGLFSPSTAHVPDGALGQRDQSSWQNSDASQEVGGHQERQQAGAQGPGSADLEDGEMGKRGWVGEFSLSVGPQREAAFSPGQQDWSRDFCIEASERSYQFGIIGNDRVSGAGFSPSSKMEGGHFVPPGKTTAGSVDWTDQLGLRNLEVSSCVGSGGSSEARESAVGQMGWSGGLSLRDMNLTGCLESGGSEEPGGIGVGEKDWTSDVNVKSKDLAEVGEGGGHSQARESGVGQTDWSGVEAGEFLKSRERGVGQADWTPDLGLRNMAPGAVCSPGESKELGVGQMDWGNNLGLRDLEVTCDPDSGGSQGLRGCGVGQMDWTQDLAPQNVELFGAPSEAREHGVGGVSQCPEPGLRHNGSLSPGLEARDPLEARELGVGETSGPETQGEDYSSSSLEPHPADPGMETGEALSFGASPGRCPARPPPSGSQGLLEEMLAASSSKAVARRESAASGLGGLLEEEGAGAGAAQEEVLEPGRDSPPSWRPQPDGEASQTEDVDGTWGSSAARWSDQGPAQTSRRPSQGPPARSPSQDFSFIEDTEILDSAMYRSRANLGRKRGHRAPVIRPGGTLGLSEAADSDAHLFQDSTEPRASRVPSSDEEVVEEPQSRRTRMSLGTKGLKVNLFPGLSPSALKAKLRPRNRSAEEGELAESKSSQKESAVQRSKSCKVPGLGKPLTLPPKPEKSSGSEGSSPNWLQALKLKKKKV

HT-29 [5] = test: Inhibition of nuclear translocation of NFkappaB in human HT-29 cells assessed as reduction in NFkappaB expression in nucleus by immunofluorescence based confocal microscopic analysis; assay type: functional, cell-based
How it was run: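 HT-29 colon cancer cells were treated with test compounds, then immunostained for NF-κB and co-stained for F-actin. Nuclear NF-κB signal was read by immunofluorescence imaging.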

HT-29 [6] = test: Inhibition of TAB-182 protein expression in human HT-29 cells at 4 uM incubated for 72 hrs by Western blot analysis; assay type: functional, cell-based
HT-29 [7] = test: Inhibition of beta-catenin protein expression in human HT-29 cells at 4 uM incubated for 72 hrs by Western blot analysis; assay type: functional, cell-based
[8] = Antiproliferative activity against human Tera-1 cells assessed as inhibition of cell growth incubated for 24 hrs by MTT assay; assay type: functional, cell-based; conditions: Tera-1, 24 h
Caco-2 = test: Antiproliferative activity against human Caco-2 cells assessed as inhibition of cell growth incubated for 24 hrs by MTT assay; assay type: functional, cell-based; conditions: Caco-2, 24 h
DLD-1 = test: Antiproliferative activity against human DLD-1 cells assessed as inhibition of cell growth incubated for 24 hrs by MTT assay; assay type: functional, cell-based; conditions: DLD-1, 24 h
[9] = biological target: T1, Catenin beta-1 (Homo sapiens) (UniProt P35222); test: Inhibition of beta-catenin phosphorylation in human HT-29 cells at 4 uM incubated for 72 hrs by Western blot analysis; assay type: cell-based
T1 sequence (whole entry): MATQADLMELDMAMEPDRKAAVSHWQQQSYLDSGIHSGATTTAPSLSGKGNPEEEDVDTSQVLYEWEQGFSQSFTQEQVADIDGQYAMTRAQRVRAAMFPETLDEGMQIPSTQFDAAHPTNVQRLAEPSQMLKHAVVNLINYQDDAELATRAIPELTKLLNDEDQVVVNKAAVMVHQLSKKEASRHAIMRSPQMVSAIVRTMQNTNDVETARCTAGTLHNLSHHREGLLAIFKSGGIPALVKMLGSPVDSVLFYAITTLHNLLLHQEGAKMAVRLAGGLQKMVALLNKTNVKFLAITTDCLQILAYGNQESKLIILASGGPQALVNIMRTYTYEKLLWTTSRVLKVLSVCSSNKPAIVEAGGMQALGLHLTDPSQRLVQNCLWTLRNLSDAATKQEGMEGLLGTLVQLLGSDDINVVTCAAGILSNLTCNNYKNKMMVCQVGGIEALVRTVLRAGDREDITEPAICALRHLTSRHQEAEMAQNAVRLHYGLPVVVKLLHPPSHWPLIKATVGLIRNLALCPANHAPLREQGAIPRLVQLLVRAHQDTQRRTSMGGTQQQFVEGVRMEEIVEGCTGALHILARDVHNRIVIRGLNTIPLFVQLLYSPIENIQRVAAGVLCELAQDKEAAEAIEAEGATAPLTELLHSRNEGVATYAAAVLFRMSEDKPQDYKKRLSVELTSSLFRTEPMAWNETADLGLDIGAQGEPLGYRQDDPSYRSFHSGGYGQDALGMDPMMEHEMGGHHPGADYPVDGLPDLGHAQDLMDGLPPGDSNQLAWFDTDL

HT-29 [10] = test: Inhibition of phosphorylated PI3K-p85 protein expression in human HT-29 cells at 4 uM incubated for 72 hrs by Western blot analysis; assay type: functional, cell-based
HT-29 [11] = test: Downregulation of PI3K-p85 expression in human HT-29 cells by immunofluorescence based confocal microscopic analysis; assay type: functional, cell-based
How it was run: (§1)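 HT-29 cells were stained for F-actin with Phalloidin Red alongside immunofluorescent staining of PI3K-p85 (or NF-κB), then examined by fluorescence imaging for actin-filament integrity and p85 signal.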

HT-29 [12] = test: Antiproliferative activity against human HT-29 cells assessed as inhibition of cell growth incubated for 24 hrs by MTT assay; assay type: functional, cell-based; conditions: HT-29, 24 h
A549 = test: Antiproliferative activity against human A549 cells assessed as inhibition of cell growth incubated for 24 hrs by MTT assay; assay type: functional, cell-based; conditions: A549, 24 h
HT-29 [13] = test: Cytotoxicity against human HT-29 cells assessed as damage of actin filament by F-actin/phalloidin red staining based confocal microscopic analysis; assay type: functional, cell-based; how it was run: as §1
HT-29 [14] = test: Downregulation of TAB-182 protein expression in human HT-29 cells at 4 uM by immunostaining based confocal microscopic analysis; assay type: functional, cell-based
HT-29 [15] = test: Induction of ROS generation in human HT-29 cells at 1 uM by CM-H2DCFDA fluorescent probe based flow cytometry analysis (reference value: 0.528%); assay type: functional
HT-29 [16] = test: Induction of cell cycle arrest in human HT-29 cells assessed as accumulation of cells at G2/M phase at 1 uM incubated for 24 hrs by RNase/PI staining based flow cytometry analysis (reference value: 23.695 %); assay type: functional
[17] = biological target: Phosphatidylinositol 3-kinase regulatory subunit alpha (Homo sapiens) (UniProt P27986); test: Inhibition of PI3K-P85 phosphorylation in human HT-29 cells at 1 uM incubated for 72 hrs by Western blot analysis; assay type: cell-based
HT-29 [18] = test: Inhibition of TAB-182 protein expression in human HT-29 cells at 1 uM incubated for 72 hrs by Western blot analysis; assay type: functional, cell-based
HT-29 [19] = test: Induction of mitochondrial ROS generation in human HT-29 cells at 1 uM by MitoSOX red dye based flow cytometry analysis; assay type: functional, cell-based
How it was run: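 Mitochondrial superoxide in HT-29 cells was read with the mitochondria-localizing MitoSOX Red probe after treatment at 1, 2 or 4 μM. Flow cytometry histograms were acquired on 10,000 cells, and results were expressed as mean fluorescence intensity. Versus control, significance was tested by one-way ANOVA with Tukey's post hoc test.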

HT-29 [20] = test: Inhibition of beta-actin protein expression in human HT-29 cells at 2 uM incubated for 72 hrs by Western blot analysis; assay type: functional, cell-based
HT-29 [21] = test: Downregulation of beta-catenin protein expression in human HT-29 cells at 2 uM by immunostaining based confocal microscopic analysis; assay type: functional, cell-based
[22] = biological target: 182 kDa tankyrase-1-binding protein (Homo sapiens) (UniProt Q9C0C2); test: Inhibition of TAB-182 phosphorylation in human HT-29 cells at 2 uM incubated for 72 hrs by Western blot analysis; assay type: cell-based
HT-29 [23] = test: Downregulation of TAB-182 protein expression in human HT-29 cells at 2 uM by immunostaining based confocal microscopic analysis; assay type: functional, cell-based

SMILES | IC50 (A 172) [µM] | inhibition (HT-29 [5]) | IC50 [8] [µM] | IC50 (Caco-2) [µM] | IC50 (DLD-1) [µM] | Activity (HT-29 [11]) | IC50 (HT-29 [12]) [µM] | IC50 (A549) [µM] | Activity (HT-29 [13]) | also measured
COc1cccc(-n2c(SCCc3c[nH]c4ccccc34)nnc2-c2ccncc2)c1 | 26.8 | Active | 19.4 | 15.5 | 9.3 | Active | 3.6 | 25.1 | Active | inhibition (HT-29 [1]): Active; Activity (HT-29 [2]): Active; inhibition [3]: Active; inhibition [4]: Active; inhibition (HT-29 [6]): Active; inhibition (HT-29 [7]): Active; inhibition [9]: Active; inhibition (HT-29 [10]): Active; Activity (HT-29 [14]): Active
COc1ccc(-n2c(SCCc3c[nH]c4ccccc34)nnc2-c2ccncc2)cc1 | 9 | Active | 4.3 | 3.9 | 7 | Active | 1 | 6.7 | Active | Activity (HT-29 [15]): 15.334%; Activity (HT-29 [16]): 22.841%; inhibition [17]: Active; inhibition (HT-29 [18]): Active; Activity (HT-29 [19]): Active
Fc1ccccc1-n1c(SCCc2c[nH]c3ccccc23)nnc1-c1ccncc1 | 9.5 | Active | 10.5 | 9.1 | 7 | Active | 2.4 | 5.3 | Active | inhibition (HT-29 [20]): Active; Activity (HT-29 [21]): Active; inhibition [22]: Active; Activity (HT-29 [23]): Active
